The list is not random: actives were taken first. Their share in the collection is about 2%.
ARFGAP1 inhibitor = inhibitors of rat ARFGAP1; AID 651572; Q62848; 360,000 tested, 0.26% active; Arfgap1-stimulated ARF1 GTP hydrolysis, GDP FP detection; inhibition, % at 16.5 µM;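 active = inhibition above a per-plate limit, mean inhibition of low control wells plus 3 SD, cut at about 25% in these data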;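 note: 0% = DMSO wells with enzyme and 100% = wells lacking Arfgap1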
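Material – truncated rat Arfgap1 GAP domain · Buffer or medium – HEPES-based buffer, pH 7.5 · Reagent – human ARF1(Δ1-17)-GTP substrate · Dosing – 16.5 µM single point, 1.26% DMSO · Schedule – GTP hydrolysis reaction 2 h at 25 °C · Technique – GDP detection by fluorescence polarization · Benchmarks – No-Arfgap1 wells (100%) versus DMSO full-reaction wells (0%) · Repeats – single replicate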
TCR-CD3 inh = blocks the human TCR-CD3 interaction; AID 651800; 360,000 tested, 0.37% active; inhibition, % at 9.4 µM; TAMRA-labeled TCR probe fluorescence, biochemical; in the data active = inhibition above about 19%;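 note: recombinant mutant TCR 2C K166C tagged with TAMRA read by polarization; 0% = receptor in buffer alone and 100% = receptor with positive control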
LEDGF integ inh = blocks HIV-1 LEDGF/p75-dependent DNA integration; TR-FRET IN-LEDGF/p75 DNA integration, Eu/Cy5; inhibition, % at 3.7 µM; 370,000 tested, 0.64% active; AID 743269;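 active = inhibition above the screen-wide mean plus 3 SD, cut at about 13% in these data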;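 note: signal is the Cy5 over europium emission ratio at 671 and 618 nm; 0% = plate median of compound wells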
UHRF1 binding = UHRF1 methyl-DNA binding inhibition; 370,000 tested, 0.75% active; UHRF1 binding to methylated oligo, TR-FRET; inhibition, % at 4.4 µM; AID 687016; in the data active = inhibition above about 21%;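 note: UHRF1 SRA domain binding a hemimethylated CpG hairpin DNA probe; 0% = median of test compound wells and 100% = reference inhibitor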
Target sequence (Q96T88 whole entry, looked up, the tested form may be a part): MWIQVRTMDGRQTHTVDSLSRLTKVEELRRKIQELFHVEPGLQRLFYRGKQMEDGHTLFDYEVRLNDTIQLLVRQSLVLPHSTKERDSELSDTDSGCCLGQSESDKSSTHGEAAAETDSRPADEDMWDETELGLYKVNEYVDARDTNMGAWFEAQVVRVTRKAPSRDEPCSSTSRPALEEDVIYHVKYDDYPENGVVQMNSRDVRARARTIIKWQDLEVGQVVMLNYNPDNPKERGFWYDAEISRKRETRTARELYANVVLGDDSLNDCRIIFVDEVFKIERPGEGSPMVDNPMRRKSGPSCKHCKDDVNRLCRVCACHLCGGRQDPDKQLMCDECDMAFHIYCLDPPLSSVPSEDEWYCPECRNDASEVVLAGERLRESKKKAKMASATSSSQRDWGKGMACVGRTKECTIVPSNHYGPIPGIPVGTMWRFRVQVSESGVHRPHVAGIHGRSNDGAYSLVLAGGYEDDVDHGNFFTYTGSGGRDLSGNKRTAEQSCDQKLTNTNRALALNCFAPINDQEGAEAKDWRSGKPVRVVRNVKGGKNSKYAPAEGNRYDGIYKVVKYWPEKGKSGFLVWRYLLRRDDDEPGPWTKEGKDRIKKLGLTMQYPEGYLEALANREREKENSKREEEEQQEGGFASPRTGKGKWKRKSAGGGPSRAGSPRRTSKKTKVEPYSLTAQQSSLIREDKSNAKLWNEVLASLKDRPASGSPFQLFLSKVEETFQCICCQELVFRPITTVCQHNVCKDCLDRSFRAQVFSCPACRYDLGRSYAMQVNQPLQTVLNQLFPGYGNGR
ASAP1 inh = inhibitors of human ASAP1 ArfGAP activity; ASAP1-stimulated ARF1 GTP hydrolysis, GDP FP detection; inhibition, % at 16.5 µM; 360,000 tested, 0.19% active; AID 624377; in the data active = inhibition above about 25%;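 note: 0% = vehicle with enzyme and substrate and 100% = no enzyme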
MBD2 inh = blocks human MBD2 binding to methylated DNA. Q9UBB5. AID 686964. TR-FRET, MBD2 binding to methylated oligonucleotide. 370,000 tested, 0.31% active. inhibition, % at 4.4 µM; in the data active = inhibition above about 13%
ASAP1 inh confirm = confirmation of human ASAP1 inhibitors. ASAP1-stimulated Arf1 GTPase, GDP fluorescence polarization. 620 tested, 37% active. inhibition, % at 16.5 µM. shares compounds with ASAP1 inh. AID 624431;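 active = mean inhibition over triplicates exceeds the hit threshold derived for the earlier primary screening run, cut at about 25% in these data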
* hit, by the source's call; x = not tested or not shown.

SMILES	ARFGAP1 inhibitor	TCR-CD3 inh	LEDGF integ inh	UHRF1 binding	ASAP1 inh	MBD2 inh	others
CC1(C)CC(CCC(=O)Nc2ccc(S(N)(=O)=O)cc2)C(=O)O1 (configuration not stated)	-5	-5	-1	1	25*	3	ASAP1 inh confirm=-4
O=C(OCn1nnc2ccccc2c1=O)c1ccc(F)c(S(=O)(=O)N2CCOCC2)c1	6	-3	2	73*	-9	2
CC1(C)c2ccccc2N2CC(=O)NC21/C=C/c1ccco1 (configuration not stated)	-7	1	0	-3	15	-10
c1cc(N2CCCCC2)nc(N2CCCCC2)n1	-11	-7	3	4	5	3
CCCCCCCCCCCC(=O)c1c(O)cccc1O	14	-6	2	3	28*	4	ASAP1 inh confirm=11
CCCC#Cc1ccc(CC[C@H]2O[C@H]3CC[C@@H](CO)O[C@H]3C[C@H]2NC(=O)CN2CCOCC2)cc1	x	x	7	7	x	-3
COc1cc([N+](=O)[O-])cc(/C=N/NC(=O)C(C)Nc2cccc3ccccc23)c1O (configuration not stated)	-3	2	0	-5	-7	1
Cc1cc(C)c(C#N)c(SCc2cn3c(C)cccc3n2)n1	18	0	-1	-2	25*	-6	ASAP1 inh confirm=19
CCOC(=O)C1CCCN(C/C=C/c2ccccc2)C1 (configuration not stated)	19	-5	5	5	0	6
O=C(Nc1nnc([C@@H]2O[C@H](CO)[C@@H](O)[C@H]2O)s1)Nc1ccccc1C(F)(F)F	3	-3	0	0	3	9
O=C(Oc1ccc(Br)cc1)C1CCN(C2=NS(=O)(=O)c3ccccc32)CC1	0	-10	-4	-1	25*	5	ASAP1 inh confirm=5
CC(/C=C/c1ccccc1)=N/NC(=O)CNC(=O)c1ccccc1F	0	3	1	0	3	-5
CCCc1cc(=O)oc2cc(OCC(=O)NC3CC(C)(C)NC(C)(C)C3)ccc12	3	5	1	14	-4	-3
O=C(CCNC(=O)c1ccc(Br)cc1)Nc1cccc(S(=O)(=O)N2CCCC2)c1	11	6	-4	36*	-6	9
OC[C@@H]1CN(CCNc2ccccc2)C[C@H](n2cnc3c(NCc4ccncc4)ncnc32)O1	-9	-1	0	-1	-3	-1
CCC(CO)Oc1cc(NC(=O)c2ccc(F)cc2)c2ncn(C(C)C)c2c1 (configuration not stated)	13	-5	-1	7	19	4
COc1ccc(-c2[nH]ncc2/C=N\NC(=O)c2ccc(Br)o2)cc1OC	19	1	-1	-1	25*	-3	ASAP1 inh confirm=17
CC(/C=C/c1ccccc1)=N\NC(=O)CNC(=O)c1ccccc1Cl	1	1	-3	-2	25*	-3	ASAP1 inh confirm=5
C/C(=N\Nc1nc2ccccc2[nH]1)c1ccc(N2CCOCC2)cc1	-3	-1	0	33*	17	3
NC(Cc1ccccc1)c1csc(Nc2ccc(C(=O)NCCCO)cn2)n1 (configuration not stated)	-1	-4	-3	-1	-2	0
CCN(CC)CC(C)OC(=O)COc1ccc(OC)cc1 (configuration not stated)	-1	11	3	24*	-4	-3
Cc1ccc(Nc2cc(C)c3c(O)cccc3n2)cc1C	9	-6	-4	1	30*	2	ASAP1 inh confirm=18
COc1ccccc1NS(=O)(=O)c1cc(NC(=O)/C=C/c2cccs2)ccc1N1CCOCC1	20	-5	-4	1	32*	1	ASAP1 inh confirm=18
COCc1ccc(C(=O)N2CCCC(Nc3ccc4c(c3)OCCO4)C2)o1 (configuration not stated)	6	6	8	21*	-1	10
COc1ccc(OC)c(C(C(=O)NC2CCCCC2)N(Cc2ccco2)C(=O)c2ccccn2)c1 (configuration not stated)	2	-7	1	2	26*	0	ASAP1 inh confirm=-1
SMILES	ARFGAP1 inhibitor	TCR-CD3 inh	LEDGF integ inh	UHRF1 binding	ASAP1 inh	MBD2 inh	others
Cc1cc(NC(=O)CSc2ncnc3sccc23)no1	5	2	0	-1	11	3
CN(CC(=O)Nc1ccc(F)cc1)C(=O)COC(=O)/C=C/c1ccccc1[N+](=O)[O-]	-9	4	7	-1	0	-2
CN1CCN(S(=O)(=O)c2cccc(C(=O)N3CCN(c4ccccc4)CC3)c2)CC1	-1	0	-2	49*	5	4
CC(=O)NCCNc1nc2cc(-c3ccccc3)sc2c(=O)n1C	-4	-6	3	-2	28*	1	ASAP1 inh confirm=5
COC(=O)c1ccc(S(=O)(=O)N(Cc2ccccc2)Cc2ccccc2)n1C	5	-2	-1	62*	2	-5
Cc1cc(C)cc(OC2CCCCC2NS(=O)(=O)c2ccccc2)c1 (configuration not stated)	9	-4	-2	0	4	-3
O=C1CCn2c1c(O)c1ccccc1c2=O	9	-5	4	-5	37*	-4	ASAP1 inh confirm=15
COc1ccc(CSC(=N)N)cc1[N+](=O)[O-]	5	0	1	-2	-12	2
COc1ccc2nc(NC(=O)c3cccc(N4C(=O)CCC4=O)c3)sc2c1	-2	0	-6	2	26*	5	ASAP1 inh confirm=9
CCC1(CC)C(=O)C2=C3C1[C@H](C(=O)OC)C=C(C(=O)OC)C[C@H]3n1c(=O)n(-c3ccccc3)c(=O)n1[C@H]2C (some centres not stated)	-3	-5	-1	0	-4	-3
COc1cccc(C(=O)N2CCC(Oc3cccnc3)CC2)c1	x	x	3	-1	x	4
Cc1ccc(S(=O)(=O)N(CC2CO2)c2cc(Cl)ccc2Cl)cc1 (configuration not stated)	10	-2	-7	-1	28*	1	ASAP1 inh confirm=1
Cc1ccc(-c2[nH]nc(N)c2N=Nc2ccccc2C)cc1	19	-2	4	-2	27*	-5	ASAP1 inh confirm=20
CCOc1ccc(NC(=O)CN(C)C(=O)c2cn(-c3ccc(C)cc3)nc2-c2cccc(OC)c2)cc1OCC	11	-4	-1	0	34*	-5	ASAP1 inh confirm=14
O=C(COC(=O)/C=C/c1ccco1)Nc1ccccc1	-11	7	4	4	1	1
Cn1c(SCC(=O)NC2CCCC2)nc2c(c1=O)SCC2	17	-2	-7	4	28*	0	ASAP1 inh confirm=10
CSc1ccccc1NC(=S)NCc1ccc(Cl)cc1	2	-8	-5	1	-20	-2
COc1ccc(CCN(C(=O)C(F)(F)F)C(C(=O)NC2CCCC2)c2cccs2)cc1OC (configuration not stated)	-9	-8	5	2	-24	-7

Bioassay records deposited in PubChem by The Scripps Research Institute Molecular Screening Center.
